ChEMBL document CHEMBL5653631, “A Potent and Selective ULK1 Inhibitor Suppresses Autophagy and Sensitizes Cancer Cells to Nutrient Stress” (iScience, 2018)
Values belong to the compound of their own block, whether it stands above or below them.

What was measured:
[1] = target: Ephrin type-A receptor 7 (Homo sapiens) (UniProt Q15375); assay: Inhibition of human recombinant EphA7 at 500 nM in presence of ATP by radiometric assay relative to control
[2] = target: T1, Serine/threonine-protein kinase BRSK1 (Homo sapiens) (UniProt Q8TDC3); assay: Inhibition of human recombinant BRSK1 at 500 nM in presence of ATP by radiometric assay relative to control
T1 sequence (whole entry): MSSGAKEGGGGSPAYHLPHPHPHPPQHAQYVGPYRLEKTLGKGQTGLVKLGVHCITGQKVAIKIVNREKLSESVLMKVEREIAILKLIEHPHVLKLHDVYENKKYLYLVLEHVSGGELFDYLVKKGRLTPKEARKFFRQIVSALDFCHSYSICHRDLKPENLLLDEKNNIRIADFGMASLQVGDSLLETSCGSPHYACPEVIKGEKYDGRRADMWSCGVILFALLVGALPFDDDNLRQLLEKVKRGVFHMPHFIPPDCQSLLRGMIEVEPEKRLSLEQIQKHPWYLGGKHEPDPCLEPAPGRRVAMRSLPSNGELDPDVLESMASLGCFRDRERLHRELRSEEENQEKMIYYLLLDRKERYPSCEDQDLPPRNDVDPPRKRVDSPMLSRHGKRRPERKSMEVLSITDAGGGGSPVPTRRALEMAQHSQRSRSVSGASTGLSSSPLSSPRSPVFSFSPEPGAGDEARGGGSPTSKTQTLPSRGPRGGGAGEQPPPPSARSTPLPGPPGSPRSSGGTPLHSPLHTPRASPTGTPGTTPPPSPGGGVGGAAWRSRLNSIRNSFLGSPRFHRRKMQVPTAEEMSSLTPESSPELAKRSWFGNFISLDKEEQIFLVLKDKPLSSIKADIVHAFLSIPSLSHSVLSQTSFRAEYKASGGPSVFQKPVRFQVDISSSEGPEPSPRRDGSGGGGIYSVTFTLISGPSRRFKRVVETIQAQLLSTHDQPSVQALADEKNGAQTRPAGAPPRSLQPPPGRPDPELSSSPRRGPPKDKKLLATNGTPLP
Method in brief: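 Recombinant human kinase panel (327 kinases) run as radiometric activity assays, each kinase in duplicate at one compound concentration. Activity remaining expressed relative to vehicle control; percent inhibition taken as 100% minus % activity remaining.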

[3] = target: Calcium/calmodulin-dependent protein kinase type 1B (Homo sapiens) (UniProt Q6P2M8); assay: Inhibition of human recombinant CaMK1b at 500 nM in presence of ATP by radiometric assay relative to control
[4] = target: Epidermal growth factor receptor (Homo sapiens) (UniProt P00533); assay: Inhibition of human recombinant EGFR at 500 nM in presence of ATP by radiometric assay relative to control
[5] = target: Serine/threonine-protein kinase WNK3 (Homo sapiens) (UniProt Q9BYP7); assay: Inhibition of human recombinant Wnk3 at 500 nM in presence of ATP by radiometric assay relative to control
[6] = target: Tyrosine-protein kinase Yes (Homo sapiens) (UniProt P07947); assay: Inhibition of human recombinant YES at 15 nM in presence of ATP by radiometric assay relative to control
[7] = target: Insulin receptor-related protein (Homo sapiens) (UniProt P14616); assay: Inhibition of human recombinant IRR at 40 nM related to control ULK1
[8] = target: Serine/threonine-protein kinase SIK3 (Homo sapiens) (UniProt Q9Y2K2); assay: Inhibition of human recombinant QSK at 40 nM in presence of ATP by radiometric assay relative to control
[9] = target: Vascular endothelial growth factor receptor 3 (Homo sapiens) (UniProt P35916); assay: Inhibition of human recombinant FLT4 at 40 nM related to control ULK1
[10] = target: T2, MAP kinase-activated protein kinase 5 (Homo sapiens) (UniProt Q8IW41); assay: Inhibition of human recombinant MAPKAPK5 at 40 nM related to control ULK1
T2 sequence (whole entry): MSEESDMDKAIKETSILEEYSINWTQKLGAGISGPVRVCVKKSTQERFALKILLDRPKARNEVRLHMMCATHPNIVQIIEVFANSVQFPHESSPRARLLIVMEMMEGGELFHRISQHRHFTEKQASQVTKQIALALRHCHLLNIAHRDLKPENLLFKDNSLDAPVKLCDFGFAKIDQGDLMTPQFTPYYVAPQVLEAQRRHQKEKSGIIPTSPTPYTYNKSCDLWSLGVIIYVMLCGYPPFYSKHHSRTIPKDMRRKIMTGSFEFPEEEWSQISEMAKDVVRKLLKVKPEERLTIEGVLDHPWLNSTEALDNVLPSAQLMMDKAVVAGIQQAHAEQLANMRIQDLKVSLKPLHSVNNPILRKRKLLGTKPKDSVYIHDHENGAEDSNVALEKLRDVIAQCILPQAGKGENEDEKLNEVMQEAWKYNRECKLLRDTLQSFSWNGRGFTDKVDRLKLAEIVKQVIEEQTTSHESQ

[11] = target: Serine/threonine-protein kinase WNK2 (Homo sapiens) (UniProt Q9Y3S1); assay: Inhibition of human recombinant Wnk2 at 40 nM related to control ULK1
Serine/threonine-protein kinase WNK2 (Homo sapiens), sequence (Q9Y3S1 whole entry): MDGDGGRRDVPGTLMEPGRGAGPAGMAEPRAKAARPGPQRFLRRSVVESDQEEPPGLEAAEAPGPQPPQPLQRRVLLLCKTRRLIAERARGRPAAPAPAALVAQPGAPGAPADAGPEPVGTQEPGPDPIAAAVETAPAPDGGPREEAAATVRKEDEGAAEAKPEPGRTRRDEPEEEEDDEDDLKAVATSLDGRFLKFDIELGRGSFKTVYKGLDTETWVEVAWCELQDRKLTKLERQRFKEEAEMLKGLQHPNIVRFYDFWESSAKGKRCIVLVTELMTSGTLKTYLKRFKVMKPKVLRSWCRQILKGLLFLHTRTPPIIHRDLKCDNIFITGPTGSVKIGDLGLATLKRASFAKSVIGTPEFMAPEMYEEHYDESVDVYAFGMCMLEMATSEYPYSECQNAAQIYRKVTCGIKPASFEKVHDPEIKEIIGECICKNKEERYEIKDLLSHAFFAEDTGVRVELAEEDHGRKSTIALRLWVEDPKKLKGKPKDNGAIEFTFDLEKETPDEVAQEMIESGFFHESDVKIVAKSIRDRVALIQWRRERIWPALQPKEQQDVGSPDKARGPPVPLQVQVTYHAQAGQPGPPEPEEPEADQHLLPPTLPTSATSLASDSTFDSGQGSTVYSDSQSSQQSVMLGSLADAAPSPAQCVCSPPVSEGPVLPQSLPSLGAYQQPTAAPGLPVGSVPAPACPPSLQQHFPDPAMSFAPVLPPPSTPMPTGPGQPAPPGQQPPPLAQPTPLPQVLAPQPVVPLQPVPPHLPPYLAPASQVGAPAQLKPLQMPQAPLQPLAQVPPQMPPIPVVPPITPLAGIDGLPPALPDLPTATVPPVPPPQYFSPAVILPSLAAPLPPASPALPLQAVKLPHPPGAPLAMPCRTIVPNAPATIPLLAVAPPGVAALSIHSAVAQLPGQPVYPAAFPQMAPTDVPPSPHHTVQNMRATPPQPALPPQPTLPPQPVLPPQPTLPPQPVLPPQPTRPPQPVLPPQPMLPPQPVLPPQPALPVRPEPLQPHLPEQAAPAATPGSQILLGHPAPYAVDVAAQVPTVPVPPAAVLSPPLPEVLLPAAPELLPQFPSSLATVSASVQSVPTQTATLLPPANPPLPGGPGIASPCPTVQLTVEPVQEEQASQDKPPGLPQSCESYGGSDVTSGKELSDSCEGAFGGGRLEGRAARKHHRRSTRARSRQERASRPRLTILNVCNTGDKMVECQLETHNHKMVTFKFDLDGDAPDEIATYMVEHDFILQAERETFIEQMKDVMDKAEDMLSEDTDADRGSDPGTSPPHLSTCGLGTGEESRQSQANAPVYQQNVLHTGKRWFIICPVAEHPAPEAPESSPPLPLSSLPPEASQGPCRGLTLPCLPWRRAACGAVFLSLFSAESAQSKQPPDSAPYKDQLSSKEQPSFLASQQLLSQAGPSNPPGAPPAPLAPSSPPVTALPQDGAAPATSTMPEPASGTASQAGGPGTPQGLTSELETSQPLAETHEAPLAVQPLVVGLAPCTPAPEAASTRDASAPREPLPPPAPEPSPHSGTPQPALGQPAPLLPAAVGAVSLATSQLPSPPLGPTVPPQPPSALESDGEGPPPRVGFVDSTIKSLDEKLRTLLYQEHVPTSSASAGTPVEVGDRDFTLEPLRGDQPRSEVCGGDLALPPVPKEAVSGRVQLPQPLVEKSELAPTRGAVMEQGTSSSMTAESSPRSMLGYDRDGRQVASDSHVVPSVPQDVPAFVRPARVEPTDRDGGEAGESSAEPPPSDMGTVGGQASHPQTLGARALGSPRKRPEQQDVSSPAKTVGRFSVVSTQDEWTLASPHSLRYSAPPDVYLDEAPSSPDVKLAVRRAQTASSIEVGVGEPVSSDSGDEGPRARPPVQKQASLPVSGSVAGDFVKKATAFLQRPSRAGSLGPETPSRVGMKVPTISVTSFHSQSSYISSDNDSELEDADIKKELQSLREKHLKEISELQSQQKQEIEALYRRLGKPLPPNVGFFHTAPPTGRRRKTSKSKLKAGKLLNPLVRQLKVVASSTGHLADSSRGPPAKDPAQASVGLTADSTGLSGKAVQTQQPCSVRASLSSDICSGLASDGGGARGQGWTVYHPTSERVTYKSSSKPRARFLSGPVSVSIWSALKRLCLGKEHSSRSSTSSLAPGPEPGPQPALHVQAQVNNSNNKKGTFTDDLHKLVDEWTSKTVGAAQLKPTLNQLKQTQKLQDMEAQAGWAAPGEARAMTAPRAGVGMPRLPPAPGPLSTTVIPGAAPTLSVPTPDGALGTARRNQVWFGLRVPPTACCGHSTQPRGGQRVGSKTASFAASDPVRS

Calcium/calmodulin-dependent protein kinase type 1B (Homo sapiens), sequence (Q6P2M8 whole entry): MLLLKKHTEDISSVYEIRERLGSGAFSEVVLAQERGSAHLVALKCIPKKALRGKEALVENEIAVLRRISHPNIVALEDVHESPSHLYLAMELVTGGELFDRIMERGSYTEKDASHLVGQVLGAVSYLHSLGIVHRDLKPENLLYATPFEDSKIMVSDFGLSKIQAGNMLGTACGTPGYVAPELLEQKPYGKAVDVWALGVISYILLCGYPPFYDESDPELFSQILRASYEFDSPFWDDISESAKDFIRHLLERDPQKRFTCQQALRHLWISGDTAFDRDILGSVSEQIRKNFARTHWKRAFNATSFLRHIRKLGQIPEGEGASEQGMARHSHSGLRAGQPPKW
Epidermal growth factor receptor (Homo sapiens), sequence (P00533 whole entry): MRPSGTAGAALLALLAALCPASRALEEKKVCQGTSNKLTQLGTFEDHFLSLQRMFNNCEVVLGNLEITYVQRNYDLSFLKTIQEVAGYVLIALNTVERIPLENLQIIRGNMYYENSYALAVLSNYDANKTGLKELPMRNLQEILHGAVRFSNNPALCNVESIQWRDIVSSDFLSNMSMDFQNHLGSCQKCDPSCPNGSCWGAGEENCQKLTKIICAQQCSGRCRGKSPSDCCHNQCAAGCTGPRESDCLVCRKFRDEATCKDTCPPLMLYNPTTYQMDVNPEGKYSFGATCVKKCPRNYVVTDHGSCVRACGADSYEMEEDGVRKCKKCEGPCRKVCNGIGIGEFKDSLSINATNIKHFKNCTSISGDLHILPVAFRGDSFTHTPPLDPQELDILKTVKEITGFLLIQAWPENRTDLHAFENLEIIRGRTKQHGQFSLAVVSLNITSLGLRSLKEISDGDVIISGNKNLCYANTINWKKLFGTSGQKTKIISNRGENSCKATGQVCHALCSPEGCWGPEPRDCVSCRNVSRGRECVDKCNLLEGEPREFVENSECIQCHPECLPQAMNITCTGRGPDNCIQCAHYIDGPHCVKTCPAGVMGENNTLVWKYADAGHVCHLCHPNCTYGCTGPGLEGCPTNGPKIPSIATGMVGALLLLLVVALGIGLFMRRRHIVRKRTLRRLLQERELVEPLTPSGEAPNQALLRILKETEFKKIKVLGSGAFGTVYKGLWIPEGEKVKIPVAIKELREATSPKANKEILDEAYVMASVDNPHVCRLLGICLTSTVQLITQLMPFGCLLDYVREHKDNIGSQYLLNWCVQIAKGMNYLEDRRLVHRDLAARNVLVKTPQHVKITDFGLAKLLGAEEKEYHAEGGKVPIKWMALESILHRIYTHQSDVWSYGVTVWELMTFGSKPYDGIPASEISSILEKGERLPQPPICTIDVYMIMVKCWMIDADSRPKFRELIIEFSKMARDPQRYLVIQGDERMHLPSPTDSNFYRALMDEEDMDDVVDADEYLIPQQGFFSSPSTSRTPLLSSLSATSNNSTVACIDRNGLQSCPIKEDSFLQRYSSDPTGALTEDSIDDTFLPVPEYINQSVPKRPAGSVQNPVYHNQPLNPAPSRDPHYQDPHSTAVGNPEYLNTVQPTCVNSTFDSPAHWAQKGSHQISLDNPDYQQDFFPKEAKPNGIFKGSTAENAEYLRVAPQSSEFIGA
Ephrin type-A receptor 7 (Homo sapiens), sequence (Q15375 28-998 limits assumed): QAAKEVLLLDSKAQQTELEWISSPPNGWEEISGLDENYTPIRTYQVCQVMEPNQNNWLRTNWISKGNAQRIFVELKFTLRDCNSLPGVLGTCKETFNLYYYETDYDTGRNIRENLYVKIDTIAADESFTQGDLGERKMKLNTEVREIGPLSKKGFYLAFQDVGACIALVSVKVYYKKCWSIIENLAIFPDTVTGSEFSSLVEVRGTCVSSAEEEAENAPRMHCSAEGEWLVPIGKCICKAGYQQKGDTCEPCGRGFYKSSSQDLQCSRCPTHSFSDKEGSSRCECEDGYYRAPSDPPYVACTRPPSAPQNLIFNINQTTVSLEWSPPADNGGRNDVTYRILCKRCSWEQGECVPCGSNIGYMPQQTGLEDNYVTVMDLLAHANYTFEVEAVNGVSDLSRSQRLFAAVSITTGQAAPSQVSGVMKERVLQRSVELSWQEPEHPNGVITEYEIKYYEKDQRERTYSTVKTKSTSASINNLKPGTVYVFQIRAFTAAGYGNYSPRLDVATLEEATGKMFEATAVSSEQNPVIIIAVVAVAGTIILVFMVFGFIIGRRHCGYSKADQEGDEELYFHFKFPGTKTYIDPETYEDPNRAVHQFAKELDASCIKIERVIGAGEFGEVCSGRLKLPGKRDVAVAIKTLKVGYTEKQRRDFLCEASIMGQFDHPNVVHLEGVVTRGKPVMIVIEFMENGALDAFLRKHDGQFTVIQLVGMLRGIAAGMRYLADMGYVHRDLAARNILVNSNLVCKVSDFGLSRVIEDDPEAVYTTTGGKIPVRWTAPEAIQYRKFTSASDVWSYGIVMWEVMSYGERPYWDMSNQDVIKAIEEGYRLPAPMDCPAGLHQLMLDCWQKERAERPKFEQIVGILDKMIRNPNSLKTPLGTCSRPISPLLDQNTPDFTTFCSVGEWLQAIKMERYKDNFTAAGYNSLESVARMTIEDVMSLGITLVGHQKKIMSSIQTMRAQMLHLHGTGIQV

- inhibition [1]: 0%
- inhibition [2]: 2%
- inhibition [3]: 0%
- inhibition [4]: 3%
- inhibition [5]: 6%
Structure (SMILES): CNC(=O)c1ccccc1Oc1nc(Nc2cc(OC)c(OC)c(OC)c2)ncc1Br

- inhibition [6]: 76%
Structure (SMILES): CC(C)[C@H](NC(=O)c1cc(-c2cnn3cc(-c4ccc(OCCN5CCCCC5)cc4)cnc23)cs1)C(F)(F)F

- fold change (FC) [7]: 0.03
- inhibition [8]: 59%
- fold change (FC) [9]: 0.26
- fold change (FC) [10]: 0
- fold change (FC) [11]: 0.04
Structure (SMILES): O=C(N[C@@H](C1CC1)C(F)(F)F)c1cc(-c2cnn3cc(-c4ccc(F)cc4)cnc23)cs1
